Columns and labels:
Type in all cases: functional
Pseudomonas aeruginosa [1] = experiment: Potentiation of rifampicin-induced antibacterial activity against MDR/XDR Pseudomonas aeruginosa isolate 101885 harboring GyrA T83I mutant assessed as fold reduction in rifampicin MIC at 9 uM incubated for 18 hrs by broth microdilution method
How it was run: (§1)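 CLSI broth microdilution. Overnight cultures were set to 0.5 McFarland in saline, diluted 1:50 in Mueller-Hinton broth to a final 5 × 10^5 CFU/mL, and incubated 18 h at 37 °C against 2-fold antibiotic dilutions. A fixed adjuvant level was present throughout. MIC = lowest concentration with no visible turbidity, confirmed at 590 nm. Potentiation = fold drop in antibiotic MIC versus antibiotic alone.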

Pseudomonas aeruginosa [2] = experiment: Potentiation of minocycline-induced antibacterial activity against MDR/XDR Pseudomonas aeruginosa isolate 101885 harboring GyrA T83I mutant assessed as fold reduction in minocycline MIC at 9 uM incubated for 18 hrs by broth microdilution method
Pseudomonas aeruginosa [3] = experiment: Potentiation of rifampicin-induced antibacterial activity against MDR/XDR Pseudomonas aeruginosa isolate PA260-97103 harboring GyrA T83I mutant assessed as fold reduction in rifampicin MIC at 9 uM incubated for 18 hrs by broth microdilution method; how it was run: as §1
Pseudomonas aeruginosa [4] = experiment: Potentiation of moxifloxacin-induced antibacterial activity against MDR/XDR Pseudomonas aeruginosa isolate 101243 devoid of GyrA T83I mutant assessed as fold reduction in moxifloxacin MIC at 9 uM incubated for 18 hrs by broth microdilution method; how it was run: as §1
Pseudomonas aeruginosa [5] = experiment: Potentiation of minocycline-induced antibacterial activity against MDR/XDR Pseudomonas aeruginosa isolate PA260-97103 harboring GyrA T83I mutant assessed as fold reduction in minocycline MIC at 9 uM incubated for 18 hrs by broth microdilution method
Pseudomonas aeruginosa [6] = experiment: Potentiation of ciprofloxacin-induced antibacterial activity against MDR/XDR Pseudomonas aeruginosa isolate PA262-101856 harboring GyrA T83I mutant assessed as fold reduction in ciprofloxacin MIC at 9 uM incubated for 18 hrs by broth microdilution method
Pseudomonas aeruginosa [7] = experiment: Potentiation of minocycline-induced antibacterial activity against MDR/XDR Pseudomonas aeruginosa isolate PA259-96918 harboring GyrA T83I mutant assessed as fold reduction in minocycline MIC at 9 uM incubated for 18 hrs by broth microdilution method
Pseudomonas aeruginosa [8] = experiment: Potentiation of minocycline-induced antibacterial activity against wild type Pseudomonas aeruginosa PAO1 assessed as fold reduction in minocycline MIC at 9 uM incubated for 18 hrs by broth microdilution method; how it was run: as §1
Pseudomonas aeruginosa [9] = experiment: Potentiation of ciprofloxacin-induced antibacterial activity against MDR/XDR Pseudomonas aeruginosa isolate 101885 harboring GyrA T83I mutant assessed as fold reduction in ciprofloxacin MIC at 9 uM incubated for 18 hrs by broth microdilution method
Pseudomonas aeruginosa [10] = experiment: Potentiation of ciprofloxacin-induced antibacterial activity against MDR/XDR Pseudomonas aeruginosa isolate 101243 devoid of GyrA T83I mutant assessed as fold reduction in ciprofloxacin MIC at 9 uM incubated for 18 hrs by broth microdilution method
Acinetobacter baumannii [11] = experiment: Antimicrobial activity against multidrug-resistant Acinetobacter baumannii AB92247 incubated for 18 hrs by broth dilution method; settings: AB92247, 18 h
How it was run: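 Broth microdilution per CLSI: overnight cultures set to 0.5 McFarland in saline, diluted 1:50 in Mueller-Hinton broth to a final 5 × 10^5 CFU/mL, added to 2-fold serial dilutions, incubated 18 h at 37 °C; MIC is the lowest concentration without visible turbidity, confirmed at 590 nm.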

Acinetobacter baumannii [12] = experiment: Synergistic antibacterial activity against multidrug-resistant Acinetobacter baumannii AB027 assessed as fractional inhibitory concentration index in presence of minocycline incubated for 18 hrs by broth dilution method
Pseudomonas aeruginosa [13] = experiment: Potentiation of minocycline-induced antibacterial activity against MDR/XDR Pseudomonas aeruginosa isolate 100036 harboring GyrA T83I mutant assessed as fold reduction in minocycline MIC at 7.5 uM incubated for 18 hrs by broth microdilution method
Pseudomonas aeruginosa [14] = experiment: Potentiation of rifampicin-induced antibacterial activity against MDR/XDR Pseudomonas aeruginosa isolate 100036 harboring GyrA T83I mutant assessed as fold reduction in rifampicin MIC at 7.5 uM incubated for 18 hrs by broth microdilution method; how it was run: as §1
Pseudomonas aeruginosa [15] = experiment: Potentiation of minocycline-induced antimicrobial activity against MDR/XDR Pseudomonas aeruginosa isolate PA260-97103 harboring GyrA Thr83Ile mutant assessed as minocycline MIC80 incubated for 18 hrs by broth microdilution method (reference value: 32 microg/ml); settings: isolate PA260-97103, 18 h
Pseudomonas aeruginosa [16] = experiment: Potentiation of minocycline-induced antimicrobial activity against MDR/XDR Pseudomonas aeruginosa isolate PA264-104354 harboring GyrA Thr83Ile mutant assessed as minocycline MIC50 incubated for 18 hrs by broth microdilution method (reference value: 16 microg/ml); settings: isolate PA264-104354, 18 h
Pseudomonas aeruginosa [17] = experiment: Potentiation of minocycline-induced antimicrobial activity against MDR/XDR Pseudomonas aeruginosa isolate 101243 devoid of GyrA Thr83Ile mutant assessed as minocycline MIC50 incubated for 18 hrs by broth microdilution method (reference value: 16 microg/ml); settings: isolate 101243, 18 h
Pseudomonas aeruginosa [18] = experiment: Potentiation of minocycline-induced antimicrobial activity against MDR/XDR Pseudomonas aeruginosa isolate PA259-96918 harboring GyrA Thr83Ile mutant assessed as minocycline MIC50 incubated for 18 hrs by broth microdilution method (reference value: 16 microg/ml); settings: isolate PA259-96918, 18 h
Pseudomonas aeruginosa [19] = experiment: Potentiation of minocycline-induced antibacterial activity against MDR/XDR Pseudomonas aeruginosa isolate 91433 devoid of GyrA T83I mutant assessed as fold reduction in minocycline MIC at 7.5 uM incubated for 18 hrs by broth microdilution method
Acinetobacter baumannii [20] = experiment: Potentiation of rifampicin-induced antibacterial activity against multidrug-resistant Acinetobacter baumannii AB031 assessed as fold reduction in rifampicin MIC at 7.5 uM incubated for 18 hrs by broth dilution method; how it was run: as §1
Acinetobacter baumannii [21] = experiment: Synergistic antibacterial activity against multidrug-resistant Acinetobacter baumannii AB031 assessed as fractional inhibitory concentration index in presence of rifampicin incubated for 18 hrs by broth dilution method
Pseudomonas aeruginosa [22] = experiment: Potentiation of minocycline-induced antimicrobial activity against MDR/XDR Pseudomonas aeruginosa isolate 91433 devoid of GyrA Thr83Ile mutant assessed as minocycline MIC50 incubated for 18 hrs by broth microdilution method (reference value: 16 microg/ml); settings: isolate 91433, 18 h
Pseudomonas aeruginosa [23] = experiment: Potentiation of moxifloxacin-induced antibacterial activity against MDR/XDR Pseudomonas aeruginosa isolate 100036 harboring GyrA T83I mutant assessed as fold reduction in moxifloxacin MIC at 7.5 uM incubated for 18 hrs by broth microdilution method; how it was run: as §1
Pseudomonas aeruginosa [24] = experiment: Potentiation of rifampicin-induced antimicrobial activity against MDR/XDR Pseudomonas aeruginosa isolate 101885 harboring GyrA Thr83Ile mutant assessed as rifampicin MIC50 incubated for 18 hrs by broth microdilution method (reference value: 8 microg/ml); settings: isolate 101885, 18 h
Pseudomonas aeruginosa [25] = experiment: Potentiation of rifampicin-induced antimicrobial activity against MDR/XDR Pseudomonas aeruginosa isolate PA264-104354 harboring GyrA Thr83Ile mutant assessed as rifampicin MIC50 incubated for 18 hrs by broth microdilution method (reference value: 8 microg/ml); settings: isolate PA264-104354, 18 h

Cl.Cl.Cl.Cl.Cl.Cl.NC[C@H]1O[C@H](O[C@H]2[C@H](OCCCCCCCCCCN3CCN(Cc4cccc5ccccc45)CC3)[C@@H](O)[C@H](N)C[C@@H]2N)[C@H](N)C[C@@H]1O
fold change (FC) (Pseudomonas aeruginosa [1]): 128 | fold change (FC) (Pseudomonas aeruginosa [2]): 64 | fold change (FC) (Pseudomonas aeruginosa [3]): 64 | fold change (FC) (Pseudomonas aeruginosa [4]): 8 | fold change (FC) (Pseudomonas aeruginosa [5]): 64 | fold change (FC) (Pseudomonas aeruginosa [6]): 8 | fold change (FC) (Pseudomonas aeruginosa [7]): 64 | fold change (FC) (Pseudomonas aeruginosa [8]): 16 | fold change (FC) (Pseudomonas aeruginosa [9]): 8 | fold change (FC) (Pseudomonas aeruginosa [10]): 4

Cl.Cl.Cl.Cl.Cl.NC[C@H]1O[C@H](O[C@H]2[C@H](OCCCCCCCCCCCCN3CCN(c4cc5c(cc4F)c(=O)c(C(=O)O)cn5C4CC4)CC3)[C@@H](O)[C@H](N)C[C@@H]2N)[C@H](N)C[C@@H]1O
MIC (Acinetobacter baumannii [11]): 128 µg/mL

COc1c(N2C[C@@H]3CCCN(CCCCCCCCCCCCO[C@@H]4[C@@H](O)[C@H](N)C[C@H](N)[C@H]4O[C@H]4O[C@H](CN)[C@@H](O)C[C@H]4N)[C@@H]3C2)c(F)cc2c(=O)c(C(=O)O)cn(C3CC3)c12.Cl.Cl.Cl.Cl.Cl
fractional inhibitory concentration index (FICI) (Acinetobacter baumannii [12]): >1 | fold change (FC) (Pseudomonas aeruginosa [13]): 32 | fold change (FC) (Pseudomonas aeruginosa [14]): 256 | MIC80 (Pseudomonas aeruginosa [15]): 1 µg/mL | MIC50 (Pseudomonas aeruginosa [16]): 0.5 µg/mL | MIC50 (Pseudomonas aeruginosa [17]): 0.5 µg/mL | MIC50 (Pseudomonas aeruginosa [18]): 0.5 µg/mL | fold change (FC) (Pseudomonas aeruginosa [19]): 32 | fold change (FC) (Acinetobacter baumannii [20]): 64 | fractional inhibitory concentration index (FICI) (Acinetobacter baumannii [21]): 0.04 | MIC50 (Pseudomonas aeruginosa [22]): 0.5 µg/mL | fold change (FC) (Pseudomonas aeruginosa [23]): 16 | MIC50 (Pseudomonas aeruginosa [24]): 0.06 µg/mL | MIC50 (Pseudomonas aeruginosa [25]): 0.06 µg/mL

From ChEMBL document CHEMBL4354800, “Amphiphilic nebramine-based hybrids Rescue legacy antibiotics from intrinsic resistance in multidrug-resistant Gram-negative bacilli” (Eur J Med Chem, 2019)
